Assay results published in ChEMBL document CHEMBL4152234, “Aminobenzothiazole derivatives stabilize the thermolabile p53 cancer mutant Y220C and show anticancer activity in p53-Y220C cell lines” (Eur J Med Chem, 2018).
Calls of active or inactive are those of the source. No cut-off for these calls is given here.

Tests used:
[1] = test system: Cellular tumor antigen p53 (Homo sapiens), P04637 [Y220C]; assay: Activation of p53 Y220C mutant in human HuH7 cells assessed as increase in p21 mRNA level at 30 uM after 18 hrs by RT-PCR method; format: cell-based
Outline: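 Real-time PCR. Cells were treated for 18 h, with 0.5% DMSO in both compound and control samples. Relative mRNA levels were quantified by the ΔΔCt method as fold-change against the untreated sample. Each sample was measured in triplicate, and data are given as mean ± SEM with an unpaired t-test.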

[2] = target: T1, Cellular tumor antigen p53 (Homo sapiens, UniProt P04637); assay: Activation of p53 in human NUGC4 cells assessed as change in IGF1R mRNA level at 60 uM after 18 hrs by RT-PCR method relative to control; format: cell-based; details: read-out: FC
Outline: (§1)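 p53 signaling qPCR array of 84 p53-pathway genes. Cells were treated in 6-well plates for 18 h with 0.5% DMSO in compound and control samples. Total RNA was extracted and fold-changes were obtained by the ΔΔCt method against untreated control, with β2-microglobulin (B2M) as housekeeping gene. Two independent biological replicates per cell line.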

[3] = test system: Cellular tumor antigen p53 (Homo sapiens), P04637 [Y220C]; assay: Activation of p53 Y220C mutant in human NUGC3 cells assessed as change in BAI1 mRNA level at 60 uM after 18 hrs by RT-PCR method relative to control; format: cell-based
Outline: (§2)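 p53 signalling qPCR array covering 84 genes. Cells were exposed for 18 h, with 0.5% DMSO in both compound and control samples. Total RNA was extracted and purified. Fold-changes were calculated by ΔΔCt using β2-microglobulin (B2M) as the housekeeping gene. Two independent biological replicates were run per cell line.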

[4] = target: T1, Cellular tumor antigen p53; assay: Activation of p53 in human NUGC4 cells assessed as change in F0X03 mRNA level at 60 uM after 18 hrs by RT-PCR method relative to control; format: cell-based; details: read-out: FC; outline: as §1
[5] = target: T1, Cellular tumor antigen p53; assay: Activation of p53 in human NUGC4 cells assessed as change in MLH1 mRNA level at 60 uM after 18 hrs by RT-PCR method relative to control; format: cell-based; details: read-out: FC; outline: as §1
[6] = test system: Cellular tumor antigen p53 (Homo sapiens), P04637 [Y220C]; assay: Activation of p53 Y220C mutant in human NUGC3 cells assessed as change in TP53AIP1 mRNA level at 60 uM after 18 hrs by RT-PCR method relative to control; format: cell-based
Outline: (§3)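 p53 signalling qPCR array covering 84 p53 pathway genes. Cells were exposed for 18 h, and compound and control wells both held 0.5% DMSO. Total RNA was extracted and purified. Fold-changes were calculated by the ΔΔCt method against the untreated sample, with β2-microglobulin (B2M) as the housekeeping gene. Each cell line was run in two independent biological replicates.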

[7] = target: T1, Cellular tumor antigen p53; assay: Activation of p53 in human NUGC4 cells assessed as change in XRCC5 mRNA level at 60 uM after 18 hrs by RT-PCR method relative to control; format: cell-based; details: read-out: FC
[8] = target: T1, Cellular tumor antigen p53; assay: Activation of p53 in human NUGC4 cells assessed as change in BCL2 mRNA level at 60 uM after 18 hrs by RT-PCR method relative to control; format: cell-based; details: read-out: FC; outline: as §3
[9] = test system: Cellular tumor antigen p53 (Homo sapiens), P04637 [Y220C]; assay: Activation of p53 Y220C mutant in human NUGC3 cells assessed as change in PRKCA mRNA level at 60 uM after 18 hrs by RT-PCR method relative to control; format: cell-based; outline: as §3
[10] = target: T1, Cellular tumor antigen p53; assay: Activation of p53 in human NUGC4 cells assessed as change in BBC3 mRNA level at 60 uM after 18 hrs by RT-PCR method relative to control; format: cell-based; details: read-out: FC; outline: as §3
[11] = test system: Cellular tumor antigen p53 (Homo sapiens), P04637 [Y220C]; assay: Activation of p53 Y220C mutant in human NUGC3 cells assessed as change in CRADD mRNA level at 60 uM after 18 hrs by RT-PCR method relative to control; format: cell-based; outline: as §2
[12] = target: T1, Cellular tumor antigen p53; assay: Activation of p53 in human NUGC4 cells assessed as change in CDK4 mRNA level at 60 uM after 18 hrs by RT-PCR method relative to control; format: cell-based; details: read-out: FC; outline: as §1
Huh-7 = assay: Upregulation of BBC3 mRNA level in p53 Y220C mutant knockout human HuH7 cells at 30 uM after 18 hrs by RT-PCR method; format: functional, cell-based
[13] = test system: Cellular tumor antigen p53 (Homo sapiens), P04637 [Y220C]; assay: Activation of p53 Y220C mutant in human NUGC3 cells assessed as change in STAT1 mRNA level at 60 uM after 18 hrs by RT-PCR method relative to control; format: cell-based; outline: as §3
[14] = test system: Cellular tumor antigen p53 (Homo sapiens), P04637 [Y220C]; assay: Activation of p53 Y220C mutant in human NUGC3 cells assessed as change in SIRT1 mRNA level at 60 uM after 18 hrs by RT-PCR method relative to control; format: cell-based; outline: as §3
[15] = test system: Cellular tumor antigen p53 (Homo sapiens), P04637 [Y220C]; assay: Activation of p53 Y220C mutant in human NUGC3 cells assessed as change in BAX mRNA level at 60 uM after 18 hrs by RT-PCR method relative to control; format: cell-based; outline: as §2
[16] = target: T1, Cellular tumor antigen p53; assay: Activation of p53 in human NUGC4 cells assessed as change in S1AH1 mRNA level at 60 uM after 18 hrs by RT-PCR method relative to control; format: cell-based; details: read-out: FC
[17] = test system: Cellular tumor antigen p53 (Homo sapiens), P04637 [Y220C]; assay: Activation of p53 Y220C mutant in human NUGC3 cells assessed as change in BCL2A1 mRNA level at 60 uM after 18 hrs by RT-PCR method relative to control; format: cell-based; outline: as §2
[18] = target: T1, Cellular tumor antigen p53; assay: Activation of p53 in human NUGC4 cells assessed as change in CDKN2A mRNA level at 60 uM after 18 hrs by RT-PCR method relative to control; format: cell-based; details: read-out: FC; outline: as §1
[19] = target: T1, Cellular tumor antigen p53; assay: Activation of p53 in human NUGC4 cells assessed as change in CDKN1A mRNA level at 60 uM after 18 hrs by RT-PCR method relative to control; format: cell-based; details: read-out: FC; outline: as §1
[20] = target: T1, Cellular tumor antigen p53; assay: Activation of p53 in human NUGC4 cells assessed as change in PIDD1 mRNA level at 60 uM after 18 hrs by RT-PCR method relative to control; format: cell-based; details: read-out: FC
[21] = target: T1, Cellular tumor antigen p53; assay: Activation of p53 in human NUGC4 cells assessed as change in MDM4 mRNA level at 60 uM after 18 hrs by RT-PCR method relative to control; format: cell-based; details: read-out: FC; outline: as §1
[22] = test system: Cellular tumor antigen p53 (Homo sapiens), P04637 [Y220C]; assay: Activation of p53 Y220C mutant in human NUGC3 cells assessed as change in MDM4 mRNA level at 60 uM after 18 hrs by RT-PCR method relative to control; format: cell-based; outline: as §3
[23] = target: T1, Cellular tumor antigen p53; assay: Activation of p53 in human NUGC4 cells assessed as change in PPM1D mRNA level at 60 uM after 18 hrs by RT-PCR method relative to control; format: cell-based; details: read-out: FC
[24] = target: T1, Cellular tumor antigen p53; assay: Activation of p53 in human NUGC4 cells assessed as change in CHEK2 mRNA level at 60 uM after 18 hrs by RT-PCR method relative to control; format: cell-based; details: read-out: FC; outline: as §1
[25] = target: T1, Cellular tumor antigen p53; assay: Activation of p53 in human NUGC4 cells assessed as change in CHEK1 mRNA level at 60 uM after 18 hrs by RT-PCR method relative to control; format: cell-based; details: read-out: FC; outline: as §1
[26] = test system: Cellular tumor antigen p53 (Homo sapiens), P04637 [Y220C]; assay: Activation of p53 Y220C mutant in human NUGC3 cells assessed as change in TP53BP2 mRNA level at 60 uM after 18 hrs by RT-PCR method relative to control; format: cell-based; outline: as §3
[27] = target: T1, Cellular tumor antigen p53; assay: Activation of p53 in human NUGC4 cells assessed as change in SESN2 mRNA level at 60 uM after 18 hrs by RT-PCR method relative to control; format: cell-based; details: read-out: FC

Activity [1]: Active
fold induction at 60 µM [2]: 0.8
fold change (FC) [3]: 1.5
fold induction at 60 µM [4]: 0.8
fold induction at 60 µM [5]: 1
fold change (FC) [6]: 1.5
fold induction at 60 µM [7]: 0.8
fold induction at 60 µM [8]: 1.2
fold change (FC) [9]: 1.1
fold induction at 60 µM [10]: 1.3
fold change (FC) [11]: 1.1
fold induction at 60 µM [12]: 0.8
fold change (FC) [13]: 0.8
fold change (FC) [14]: 1.7
fold change (FC) [15]: 1.1
fold induction at 60 µM [16]: 1.2
fold change (FC) [17]: 3.9
fold induction at 60 µM [18]: 0.5 to 1
fold induction at 60 µM [19]: 1.3
fold induction at 60 µM [20]: 0.8
fold induction at 60 µM [21]: 0.9
fold change (FC) [22]: 1.3
fold induction at 60 µM [23]: 0.9
fold induction at 60 µM [24]: 0.7
fold induction at 60 µM [25]: 0.7
fold change (FC) [26]: 1.8
fold induction at 60 µM [27]: 1.3
Structure (SMILES): CCNC(=O)c1c(O)c(I)c(-n2cccc2)c2sc(N(CC)CC)nc12
Activity (Huh-7): inactive
